From ChEMBL document CHEMBL2016433 (Bioorg Med Chem, 2012)
Active and inactive are the calls of the source.

Assays:
THP-1 [1] = test: Cytotoxicity against human THP1 cells assessed as cell viability after 24 hrs; type: functional, cell-based; conditions: THP-1, 24 h
THP-1 [2] = test: Induction of apoptosis in human THP1 cells after 24 hrs by acridine orange staining based fluorescence microscopy; type: functional
Procedure, shortened: (§1)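 HeLa, MOLT-3 and THP-1 cells were treated with increasing concentrations for 24 h, then stained with acridine orange and more than 600 cells scored by fluorescence microscopy for condensed or fragmented nuclei. AC30 is the concentration giving 30% apoptotic cells, from a best-fit curve versus log concentration.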

THP-1 [3] = test: Cytotoxicity against human THP1 cells after 24 hrs by trypan blue exclusion assay; type: functional
MOLT-3 [4] = test: Cytotoxicity against human MOLT3 cells after 24 hrs by trypan blue exclusion assay; type: functional
U-937 [5] = test: Induction of apoptosis in human U937 cells after 24 hrs by acridine orange staining based microscopy; type: functional, cell-based
Procedure, shortened: (§2)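 U937 cells were treated for 24 h at 37 °C with 1–100 µM compound or vehicle, then stained with acridine orange. Over 600 cells were scored by fluorescence microscopy; apoptosis was defined as uniformly stained nuclei with chromatin condensation or nuclear fragmentation. Mean and SD of at least three determinations.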

MOLT-3 [6] = test: Induction of apoptosis in human MOLT3 cells after 24 hrs by acridine orange staining based fluorescence microscopy; type: functional; procedure, shortened: as §1
MOLT-3 [7] = test: Cytotoxicity against human MOLT3 cells assessed as cell viability after 24 hrs; type: functional, cell-based; conditions: MOLT-3, 24 h
U-937 [8] = test: Cytotoxicity against human U937 cells assessed as induction of cell death at 1 to 100 microM after 24 hrs by trypan blue exclusion method; type: functional, cell-based
U-937 [9] = test: Cytostatic against human U937 cells assessed as reduction in absolute number of total cells after 24 hrs by haemocytometry; type: functional, cell-based
Procedure, shortened: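 U937 cells, 5×10^4 per well in RPMI-1640 with 5% FBS, 2 mM L-glutamine and penicillin-streptomycin, were exposed to 1 in 10 serial dilutions from 100 µM to 1 µM (stocks 20 mM in DMSO or medium), or to vehicle, for 24 h at 37 °C in CO₂. Total cells were counted by haemocytometer; mean and SD of at least three determinations.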

U-937 [10] = test: Induction of cell death in human U937 cells assessed at 1 to 100 microM after 24 hrs by trypan blue exclusion method relative to untreated control; type: functional
Procedure, shortened: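 U937 cells (5×10^4 per well) exposed for 24 h at 37 °C, 5% CO₂ to 1 in 10 serial dilutions from 1 to 100 µM in RPMI-1640 with 5% FBS. Compounds came from 20 mM stocks in DMSO or medium. Controls got vehicle at equal amounts. Membrane-permeable cells were counted by trypan blue exclusion in a haemocytometer and expressed as percent. Mean and standard deviation from at least three determinations.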

PBMC [11] = test: Induction of apoptosis in human PBMC cells assessed as hypodiploid nuclei at 10 uM after 48 hrs by propidium iodide based flow cytometry analysis (reference value: 4.7 %); type: cell-based
U-937 [12] = test: Induction of apoptosis in human U937 cells assessed as hypodiploid nuclei at 100 uM after 24 hrs by propidium iodide based flow cytometry analysis (reference value: 3.2%); type: functional
MCF7 [13] = test: Cytotoxicity against human MCF7 cells assessed as compound concentration causing 30% reduction in formazan product formation after 48 hrs by MTS assay; type: functional; conditions: MCF7, 48 h
Procedure, shortened: (§3)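 HT-29, HepG2 and MCF7 cells were exposed to increasing concentrations for 48 h. MTS reagent was then added directly to the wells, incubated a further 4 h, and absorbance read at 490 nm. MAIC30 is the concentration reducing formazan formation by 30%, from a best-fit curve versus log concentration.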

U-937 [14] = test: Induction of apoptosis in human U937 cells at 100 uM after 24 hrs by acridine orange staining based microscopy; type: functional, cell-based; procedure, shortened: as §2
HepG2 [15] = test: Cytotoxicity against human HepG2 cells assessed as cell viability after 48 hrs; type: functional, cell-based; conditions: HepG2, 48 h
Procedure, shortened: (§4)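 HT-29, HepG2 and MCF7 cells were treated in wells with increasing concentrations for 48 h at 37 °C, 5% CO₂. Total cell count was taken by haemocytometer. IC50 is the concentration inhibiting total count by 50%, from a best-fit curve of the value versus log concentration.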

U-937 [16] = test: Induction of apoptosis in human U937 cells assessed as hypodiploid nuclei at 1 uM after 24 hrs by propidium iodide based flow cytometry analysis (reference value: 3.2%); type: functional
U-937 [17] = test: Induction of apoptosis in human U937 cells assessed as hypodiploid nuclei after 24 hrs by propidium iodide based flow cytometry analysis; type: functional, cell-based
PBMC [18] = test: Induction of apoptosis in human PBMC cells assessed as hypodiploid nuclei at 100 uM after 48 hrs by propidium iodide based flow cytometry analysis (reference value: 4.7 %); type: cell-based
HepG2 [19] = test: Cytotoxicity against human HepG2 cells assessed as compound concentration causing 30% reduction in formazan product formation after 48 hrs by MTS assay; type: functional; conditions: HepG2, 48 h; procedure, shortened: as §3
HT-29 [20] = test: Cytotoxicity against human HT-29 cells after 48 hrs by trypan blue exclusion assay; type: functional
Procedure, shortened: (§5)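 Adherent HT-29, HepG2 and MCF7 cells were seeded in 96 wells with increasing concentrations and incubated 48 h at 37 °C, 5% CO₂. Trypan blue exclusion was done directly in the culture wells. CC30 is the concentration giving 30% cytotoxicity, from a best-fit curve versus log concentration.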

MCF7 [21] = test: Cytotoxicity against human MCF7 cells after 48 hrs by trypan blue exclusion assay; type: functional; procedure, shortened: as §5
MCF7 [22] = test: Cytotoxicity against human MCF7 cells assessed as cell viability after 48 hrs; type: functional, cell-based; conditions: MCF7, 48 h; procedure, shortened: as §4
PBMC [23] = test: Induction of apoptosis in human PBMC cells assessed as hypodiploid nuclei at 50 uM after 48 hrs by propidium iodide based flow cytometry analysis (reference value: 4.7 %); type: cell-based
U-937 [24] = test: Induction of apoptosis in human U937 cells assessed as hypodiploid nuclei at 50 uM after 24 hrs by propidium iodide based flow cytometry analysis (reference value: 3.2%); type: functional
HT-29 [25] = test: Cytotoxicity against human HT-29 cells assessed as compound concentration causing 30% reduction in formazan product formation after 48 hrs by MTS assay; type: functional; conditions: HT-29, 48 h; procedure, shortened: as §3
PBMC [26] = test: Induction of apoptosis in human PBMC cells assessed as hypodiploid nuclei at 1 uM after 48 hrs by propidium iodide based flow cytometry analysis (reference value: 4.7 %); type: cell-based
U-937 [27] = test: Induction of apoptosis in human U937 cells assessed as hypodiploid nuclei at 10 uM after 24 hrs by propidium iodide based flow cytometry analysis (reference value: 3.2%); type: functional
HepG2 [28] = test: Cytotoxicity against human HepG2 cells after 48 hrs by trypan blue exclusion assay; type: functional; procedure, shortened: as §5
PBMC [29] = test: Induction of apoptosis in human PBMC cells assessed as hypodiploid nuclei after 24 hrs by propidium iodide based flow cytometry analysis; type: cell-based
HT-29 [30] = test: Cytotoxicity against human HT-29 cells assessed as cell viability after 48 hrs; type: functional, cell-based; conditions: HT-29, 48 h; procedure, shortened: as §4

CC(=O)OC[C@H]1O[C@@H](S)[C@H](OC(C)=O)[C@@H](OC(C)=O)[C@H]1OC(C)=O
IC50 (THP-1 [1]): > 100 µM
AC30 (THP-1 [2]): >100 µM
CC30 (THP-1 [3]): >100 µM
CC30 (MOLT-3 [4]): >100 µM
Activity (U-937 [5]): inactive
AC30 (MOLT-3 [6]): >100 µM
IC50 (MOLT-3 [7]): > 100 µM

CC(=O)OC[C@H]1O[C@@H](SSCc2cc(CSS[C@@H]3O[C@H](COC(C)=O)[C@@H](OC(C)=O)[C@H](OC(C)=O)[C@H]3OC(C)=O)cc(CSS[C@@H]3O[C@H](COC(C)=O)[C@@H](OC(C)=O)[C@H](OC(C)=O)[C@H]3OC(C)=O)c2)[C@H](OC(C)=O)[C@@H](OC(C)=O)[C@@H]1OC(C)=O
Activity (U-937 [8]): inactive
Activity (U-937 [9]): Dose-dependent effect
Activity (U-937 [10]): 25%
Activity (U-937 [5]): inactive

Cc1c(CSS[C@@H]2O[C@H](CO)[C@@H](O)[C@H](O)[C@H]2O)c(C)c(CSS[C@@H]2O[C@H](CO)[C@@H](O)[C@H](O)[C@H]2O)c(C)c1CSS[C@@H]1O[C@H](CO)[C@@H](O)[C@H](O)[C@H]1O
Activity (U-937 [8]): Active
Activity (U-937 [10]): 25%
Activity (U-937 [5]): inactive

CC(=O)OC[C@H]1O[C@@H](SSCc2cccc(CSS[C@@H]3O[C@H](COC(C)=O)[C@H](OC(C)=O)[C@H](OC(C)=O)[C@H]3OC(C)=O)c2)[C@H](OC(C)=O)[C@@H](OC(C)=O)[C@H]1OC(C)=O
Activity (PBMC [11]): 7.4%
Activity (U-937 [12]): 91.2%
Activity (U-937 [8]): Active
IC50 (THP-1 [1]): > 100 µM
IC30 (MCF7 [13]): 61 µM
AC30 (THP-1 [2]): 92 µM
CC30 (THP-1 [3]): >100 µM
Activity (U-937 [14]): Active
IC50 (HepG2 [15]): 54 µM
Activity (U-937 [16]): 3.1%
Activity (U-937 [17]): Dose-dependent effect
Activity (PBMC [18]): 31.2%
IC30 (HepG2 [19]): 41 µM
CC30 (HT-29 [20]): >100 µM
CC30 (MCF7 [21]): >100 µM
IC50 (MCF7 [22]): 42 µM
Activity (PBMC [23]): 30.9%
Activity (U-937 [24]): 51%
IC30 (HT-29 [25]): 12 µM
Activity (PBMC [26]): 4.9%
CC30 (MOLT-3 [4]): 54 µM
Activity (U-937 [27]): 4.2%
Activity (U-937 [9]): Active
CC30 (HepG2 [28]): 77 µM
Activity (U-937 [5]): Active
Activity (PBMC [29]): Non-toxic
AC30 (MOLT-3 [6]): 15 µM
IC50 (MOLT-3 [7]): > 100 µM
IC50 (HT-29 [30]): 60 µM

CC(=O)OC[C@H]1O[C@@H](SSCc2cccc(CSS[C@@H]3O[C@H](COC(C)=O)[C@@H](OC(C)=O)[C@H](OC(C)=O)[C@H]3OC(C)=O)c2)[C@H](OC(C)=O)[C@@H](OC(C)=O)[C@@H]1OC(C)=O
Activity (U-937 [8]): Active
Activity (U-937 [9]): Active
Activity (U-937 [5]): Active

CCc1c(CSS[C@@H]2O[C@H](COC(C)=O)[C@H](OC(C)=O)[C@H](OC(C)=O)[C@H]2OC(C)=O)c(CC)c(CSS[C@@H]2O[C@H](COC(C)=O)[C@H](OC(C)=O)[C@H](OC(C)=O)[C@H]2OC(C)=O)c(CC)c1CSS[C@@H]1O[C@H](COC(C)=O)[C@H](OC(C)=O)[C@H](OC(C)=O)[C@H]1OC(C)=O
Activity (U-937 [8]): inactive
Activity (U-937 [9]): Dose-dependent effect
Activity (U-937 [10]): 25%
Activity (U-937 [5]): inactive

CC(=O)OC[C@H]1O[C@@H](SSCc2ccc(CSS[C@@H]3O[C@H](COC(C)=O)[C@@H](OC(C)=O)[C@H](OC(C)=O)[C@H]3OC(C)=O)cc2)[C@H](OC(C)=O)[C@@H](OC(C)=O)[C@@H]1OC(C)=O
Activity (U-937 [8]): Active

CCc1c(CSS[C@@H]2O[C@H](COC(C)=O)[C@@H](OC(C)=O)[C@H](OC(C)=O)[C@H]2OC(C)=O)c(CC)c(CSS[C@@H]2O[C@H](COC(C)=O)[C@@H](OC(C)=O)[C@H](OC(C)=O)[C@H]2OC(C)=O)c(CC)c1CSS[C@@H]1O[C@H](COC(C)=O)[C@@H](OC(C)=O)[C@H](OC(C)=O)[C@H]1OC(C)=O
Activity (U-937 [8]): Active
Activity (U-937 [10]): 25%
Activity (U-937 [5]): inactive

CC(=O)OC[C@H]1O[C@@H](SSc2cccc(SS[C@@H]3O[C@H](COC(C)=O)[C@@H](OC(C)=O)[C@H](OC(C)=O)[C@H]3OC(C)=O)c2)[C@H](OC(C)=O)[C@@H](OC(C)=O)[C@@H]1OC(C)=O
Activity (U-937 [8]): Active

CC(=O)OC[C@H]1O[C@@H](SSCc2c(C)c(CSS[C@@H]3O[C@H](COC(C)=O)[C@@H](OC(C)=O)[C@H](OC(C)=O)[C@H]3OC(C)=O)c(C)c(CSS[C@@H]3O[C@H](COC(C)=O)[C@@H](OC(C)=O)[C@H](OC(C)=O)[C@H]3OC(C)=O)c2C)[C@H](OC(C)=O)[C@@H](OC(C)=O)[C@@H]1OC(C)=O
Activity (U-937 [8]): Active
Activity (U-937 [10]): 25%
Activity (U-937 [5]): inactive

CCc1c(CSS[C@@H]2O[C@H](CO)[C@@H](O)[C@H](O)[C@H]2O)c(CC)c(CSS[C@@H]2O[C@H](CO)[C@@H](O)[C@H](O)[C@H]2O)c(CC)c1CSS[C@@H]1O[C@H](CO)[C@@H](O)[C@H](O)[C@H]1O
Activity (U-937 [8]): Active
Activity (U-937 [10]): 25%
Activity (U-937 [5]): inactive
